KCC2 mod: KCC2 cotransporter modulators, thallium flux, primary screen, cell-based, HEK293 KCC2, FluoZin-2 fluorescence, MLSMR. B-score of Tl+ flux slope (higher = more flux/activation; lower = inhibition) at 10 µM. Solute carrier family 12 member 5 (Homo sapiens), Q9H2X9. AID 1456, 2008. KCC2 cells, thallium flux FluoZin-2 fluorescence. 190,000 tested, 2.2% active;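 active means thallium flux slope and its plate-corrected score both differing from the plate sample mean at a set confidence after two filtering rounds, in either direction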;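 further: slope of fluorescence scaled to starting intensity during 10 to 20 s after thallium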
Diaph inh CS: diaphorase inhibitors and chemical oxidizers, primary screen, counter-screen for diaphorase-coupled primary assays, biochemical, uHTS, resorufin fluorescence. diaphorase resazurin-to-resorufin fluorescence, NADH, 16 min; bacterial (C. kluyveri) enzyme, not human. inhibition, % at 20 µM. 190,000 tested, 0.69% active. AID 1217, 2008;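 active means primary screen inhibition at 20 µM above a set limit, cut at about 50% in these data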
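material = Clostridium kluyveri diaphorase enzyme | amount = 0.14 U/mL diaphorase, enzyme working solution | schedule = incubation 16 min, room temperature | detection = fluorescence of resorufin formed from resazurin, Ex 544/Em 590 nm | benchmarks = positive control minus NADH, DMSO neutral control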
Lmaj promast: Leishmania major promastigote growth inhibition, primary screen; 200,000 tested, 9% active; Leishmania major promastigotes, resazurin fluorescence viability; inhibition, % at 10 µM; in the data active means inhibition above about 50%;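 further: promastigotes grown with compound for 44 hours at 28 °C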
ROMK primary: ROMK potassium channel modulators, primary screen, cell-based, thallium flux, MLSMR library; B-score at 10 µM; AID 1918, 2009; Tet-inducible ROMK, thallium flux fluorescence; actives lie on both sides; 130,000 tested, 2% active;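 active means signal ratio slope over the read window, or its plate-corrected B-score, at least 3 SD from the plate mean, either direction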;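 further: B-score of the F/F0 ratio slope over 7 to 12 s after thallium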
Target sequence (P48048 whole entry, looked up): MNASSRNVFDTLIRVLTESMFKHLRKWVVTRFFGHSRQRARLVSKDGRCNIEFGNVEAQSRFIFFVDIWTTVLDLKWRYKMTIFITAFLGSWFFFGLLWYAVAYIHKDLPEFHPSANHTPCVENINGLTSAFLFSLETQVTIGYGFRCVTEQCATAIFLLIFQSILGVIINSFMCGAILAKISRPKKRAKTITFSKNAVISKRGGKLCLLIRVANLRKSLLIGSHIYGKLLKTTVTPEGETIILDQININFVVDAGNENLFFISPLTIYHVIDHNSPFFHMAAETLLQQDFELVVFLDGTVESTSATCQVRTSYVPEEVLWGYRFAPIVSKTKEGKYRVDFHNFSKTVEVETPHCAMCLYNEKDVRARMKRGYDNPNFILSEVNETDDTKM
Diaph act CS: compounds boosting diaphorase resazurin reduction – biochemical, uHTS, resorufin fluorescence, counter-screen for diaphorase-coupled primary assays, primary screen; Diaphorase/resazurin coupled assay, 16 min; hits give high values; 1 = vehicle wells, 0 = NADH-free wells; activation factor at 20 µM; 190,000 tested, 0.005% active; AID 1229, 2008;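 active means diaphorase activity raised at least twofold by the compound at 20 µM; inactive means activation factor below 2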
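System – purified diaphorase enzyme from Clostridium kluyveri · Input – enzyme 0.07 U/mL final · Also added – final NADH 0.114 mM, resazurin 0.1 mM · Measured by – fluorescence of resorufin, 544 nm excitation, 590 nm emission · Timing – 16 min enzyme reaction, ambient temperature · Measure – resorufin increase flagging diaphorase activators or reducers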
WT yeast gro inh: growth inhibition of WT strain, primary screen, mitochondrial fusion inhibitor project, WT and mutant strains, chemical genetic; mitochondrial fusion phenotypic screen; inhibition, % at 10 µM; 190,000 tested, 2.1% active; in the data active means inhibition above about 58%; tested in S. cerevisiae
KCC2 sec1: KCC2 modulators in sodium-free buffer, confirmation, cell-based, HEK293 KCC2, thallium flux, secondary assay | shares compounds with KCC2 mod | FluoZin2 fluorescence; hits give high values | 3,700 tested, 15% active | normalised thallium flux (F/F0 slope) at 10 µM;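 active means thallium flux slope above the same plate's solvent-only control mean plus 3 SD; inconclusive means the two replicate wells disagree; inactive means no significant difference from solvent-only control wells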
KCC2 bumet counter: thallium flux persisting under bumetanide in KCC2 cells, confirmation, counter-screen for KCC2 modulator project, cell-based, HEK293 KCC2, FluoZin2, secondary assay 3 | shares compounds with KCC2 mod | 3,700 tested, 49% active | HEK293-KCC2 + bumetanide/ouabain; hits give high values | normalized thallium flux at 10 µM | AID 1714, 2009;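 active means thallium entry rate above the same plate's blocked-transporter control wells by more than 3 SD; inconclusive means the two repeat wells disagree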;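 further: raw slope of fluorescence over initial fluorescence between 10 and 20 s after thallium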
KCC2 secondary2: KCC2 modulators without ouabain present, confirmation, cell-based, HEK293 KCC2, thallium flux, FluoZin2, secondary assay 2 | shares compounds with KCC2 mod | normalized thallium flux at 10 µM | AID 1715, 2009 | thallium flux FluoZin2 fluorescence; actives lie on both sides; F/F0 rise rate, 10–20 s post-thallium | 3,700 tested, 23% active;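 active means thallium flux slope more than 3 SD above or below the plate's solvent-only control mean, mostly below; inconclusive means the two repeat wells disagreed; inactive means no significant shift from solvent-only controls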
HEK counter1: thallium flux modulation in parental HEK cells, confirmation, counter-screen for KCC2 modulator project, cell-based, counterscreen 1; 3,700 tested, 46% active; thallium flux rate (normalised fluorescence) at 10 µM; shares compounds with KCC2 mod; HEK293 parental cells, thallium flux FluoZin2, ouabain; baseline-ratio fluorescence slope, 10–20 s after thallium;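 active means thallium flux rate significantly above the same plate's solvent-only control wells, beyond their mean plus 3 SD; inconclusive means the two replicate wells gave conflicting results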
KCC2 retest ouab: KCC2 inhibitors and activators, ouabain retest, confirmation, HEK-KCC2 cells; shares compounds with KCC2 mod; raw Tl+ flux slope (below DMSO = inhibition, above = activation) at 10 µM; HEK293-KCC2, thallium flux FluoZin2 fluorescence; bidirectional: low = inhibitor, high = activator; 3,700 tested, 48% active;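 active means thallium flux slope beyond 3 SD from same-plate DMSO control mean in most replicates, usually higher, sometimes lower; inconclusive means repeat tests gave conflicting results; inactive means no significant difference from controls in most replicates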;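 further: slope of initial-normalized fluorescence between seconds 10 and 20 after thallium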
HEK counter2: native HEK Tl+ uptake effects, second counter-screen – HEK cells, counterscreen 2, counter-screen for KCC2 modulator project, confirmation; thallium flux slope at 10 µM; AID 1718, 2009; shares compounds with KCC2 mod; 3,700 tested, 33% active; HEK293 parental, thallium flux FluoZin-2 fluorescence slope;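 active means thallium flux slope above the same plate's solvent-control mean plus 3 SD in both duplicate wells; inconclusive means duplicate wells that disagreed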;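 further: run without ouabain in cells lacking the KCC2 cotransporter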
A number is an active result; - = inactive; ? = inconclusive; . = no result given. In the library only some 12% were active in any assay of this set; here they are far more common.

SMILES	KCC2 mod	Diaph inh CS	Lmaj promast	ROMK primary	Diaph act CS	WT yeast gro inh	KCC2 sec1	KCC2 bumet counter	KCC2 secondary2	HEK counter1	KCC2 retest ouab	HEK counter2
C/C(=N\NC(=O)C1CC1)c1ccc(Cl)c(Cl)c1	-	-	-	-	-	-	.	.	.	.	.	.
Cc1ncc([N+](=O)[O-])n1CC(O)CCl (stereo not given)	-	-	-	.	-	-	.	.	.	.	.	.
CC/C(O)=C1\C(=O)CCCC1=NCCc1c(C)[nH]c2ccc(C)cc12	-	.	.	-	.	.	.	.	.	.	.	.
COc1cc(NC(=S)N2CCN(C)CC2)c(OC)cc1Cl	-	-	-	-	-	-	.	.	.	.	.	.
O=C(N/N=C/c1ccc(N2CCCCC2)o1)c1ccccc1	-	-	-	.	-	-	.	.	.	.	.	.
COc1ccc(CCNC(=O)CCNS(=O)(=O)c2cccc(Cl)c2)cc1OC	-	-	-	-	-	-	.	.	.	.	.	.
CN(C(=S)NC(=O)C1(C)CC1(Cl)Cl)c1ccccc1 (stereo not given)	5.1	-	-	-	-	-	0.022	0.026	?	0.02	0.027	0.02
CCOC(=O)N1CCC(N2CCN(S(=O)(=O)c3ccc([N+](=O)[O-])cc3)CC2)CC1	-	.	.	-	.	.	.	.	.	.	.	.
Cc1ccc(OCc2n[nH]c(=S)n2C2CCCCC2)cc1	13	-	-	-	-	66	?	0.043	0.045	0.026	0.042	0.03
N#CCSc1nc2scc(-c3cccs3)c2c(=O)n1CCc1ccccc1	.	-	-	.	-	-	.	.	.	.	.	.
O=C(COC(=O)CNC(=O)c1ccccc1)Nc1ccc2c(c1)OCO2	-	-	-	-	-	-	.	.	.	.	.	.
Cc1ccccc1CN(CC1CCC(C(=O)O)CC1)C(=S)Nc1ccccc1F (stereo not given)	-	-	-	-	-	-	.	.	.	.	.	.
O=C(CN1C(=O)C2CCCCC2C1=O)Nc1nc(-c2ccccn2)cs1 (stereo not given)	.	-	-	-	-	-	-	0.007	-	-	-	-
Cc1cc(CC(C)C)n(-c2nc3ccccc3c(=O)n2OCc2ccccc2)n1	5.1	-	-	.	-	65	-	0.023	-	0.011	0.052	0.012
N#Cc1nc(Cc2cccc3ccccc23)oc1NCc1ccco1	.	-	-	-	-	-	?	-	?	?	0.014	-
Cc1ccc(S(=O)(=O)CCC(=O)Nc2ccc(S(=O)(=O)N(C)C)cc2)cc1	-	-	-	-	-	-	.	.	.	.	.	.
Cn1nc(C(=O)Nc2nc3ccccc3[nH]2)ccc1=O	-	-	-	-	-	-	.	.	.	.	.	.
NC1=NC[C@@H](Cc2ccc(O)cc2)N1CCc1cc(C(F)(F)F)cc(C(F)(F)F)c1	-3.2	.	.	.	.	.	-	-	0.022	-	0.014	-
S=c1[nH]nc(-c2ccco2)n1/N=C/C=C/c1ccccc1	7	57	-	-	-	-	-	0.033	-	0.016	-	0.018
Cc1cc(-c2nc3ncccc3o2)ccc1NC(=S)NC(=O)c1ccco1	10.3	-	-	-	-	-	0.0129	0.0403	-	0.0346	0.0351	0.0164
CCN(CC)S(=O)(=O)c1ccc(/C=C/C(=O)Nc2ccc(N3CCOCC3)cc2)cc1	-	.	.	.	.	.	.	.	.	.	.	.
COc1cc(O)ccc1/C=N/NC(=O)c1ccc([N+](=O)[O-])cc1	-	-	-	-	-	-	.	.	.	.	.	.
CCN(CC)S(=O)(=O)c1cccc(-c2nnc(SC(C)C(=O)NCCC3=CCCCC3)o2)c1 (stereo not given)	-2.4	.	-	-	.	-	-	-	-	-	-	-
Cc1cc(NC(=O)c2cccc(S(=O)(=O)N3CC(c4ccccc4)CC3=O)c2)no1 (stereo not given)	-5.4	-	-	.	-	-	?	-	0.022	0.006	0.013	?
O=[N+]([O-])c1ccc(Sc2cccc3cccnc23)c([N+](=O)[O-])c1	.	-	96	-	-	-	0.015	0.053	-	?	0.035	-

Bioassay records as filed in PubChem.
